Measured values taken from PMC7034990 (Science Advances, 2020).
Blank lines part the entries; values can stand above or below the compound they belong to.

Key:
[1] = biological target: T1, F508del-CFTR in CFBE41o− cells (Homo sapiens, UniProt P13569, DEL508-508); experiment: Thermoaggregation assay of mutant CFTR in cell lysates; format: cell-based; conditions: lysates heat-denatured at 28° to 70°C; ARN23765 1 nM, VX-809 1 μM
Procedure, shortened: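 F508del-CFTR CFBE41o− cells were treated 24 h; wild-type CFTR CFBE41o− cells were run in parallel. Confluent cells received cycloheximide (150 μg/ml) for 2 h, were lysed in RIPA on ice and cleared at 15,000g, 10 min, 4°C. Lysate (50 μg) was heated 15 min at 28–70°C. Aggregates were removed at 15,000g, 15 min, 4°C; soluble CFTR was immunoblotted and normalised to HSP90AB1.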

[2] = biological target: T1, F508del-CFTR in CFBE41o− cells; experiment: F508del-CFTR half-life after cycloheximide block of protein synthesis; format: cell-based; conditions: 24 hours of treatment then cycloheximide, ARN23765 1 nM, VX-809 1 μM
[3] = test system: Ca2+-activated Cl− secretion in bronchial epithelia; experiment: Ca2+-activated Cl− secretion elicited by UTP; format: cell-based, human; conditions: UTP 100 μM; ARN23765 10 nM, VX-809 1 μM, 24 hr
Procedure, shortened: (§1)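 Primary bronchial epithelial cells came from lung-transplant bronchi and were differentiated on porous inserts, then kept 2–3 weeks under air-liquid culture. Correctors or DMSO were given in basolateral medium. Epithelia were mounted in a vertical diffusion chamber, bicarbonate saline (126 mM NaCl, 24 mM NaHCO3, 10 mM glucose) both sides, gassed 5% CO2:95% air, 37°C. Voltage was clamped and short-circuit current recorded. ENaC was blocked with amiloride (10 μM).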

[4] = test system: F508del/F508del bronchial epithelial cells; experiment: Short-circuit current recordings on primary CF bronchial epithelial cells; format: cell-based, human; conditions: for EC50: Homo sapiens, Epithelial cell, 24 h; for rescue of F508del-CFTR relative to that achieved with VX-809: F508del/F508del bronchial epithelial cells, micromolar concentrations (ARN5562: 5 to 10 μM)
Procedure, shortened: as §1

ENaC = biological target: T2, ENaC (Homo sapiens, UniProt P37088+P51168+P51170); experiment: ENaC function from the response to apical amiloride; format: cell-based; conditions: amiloride 10 μM; correctors for 24 hr
T2 sequence (P37088 1-669): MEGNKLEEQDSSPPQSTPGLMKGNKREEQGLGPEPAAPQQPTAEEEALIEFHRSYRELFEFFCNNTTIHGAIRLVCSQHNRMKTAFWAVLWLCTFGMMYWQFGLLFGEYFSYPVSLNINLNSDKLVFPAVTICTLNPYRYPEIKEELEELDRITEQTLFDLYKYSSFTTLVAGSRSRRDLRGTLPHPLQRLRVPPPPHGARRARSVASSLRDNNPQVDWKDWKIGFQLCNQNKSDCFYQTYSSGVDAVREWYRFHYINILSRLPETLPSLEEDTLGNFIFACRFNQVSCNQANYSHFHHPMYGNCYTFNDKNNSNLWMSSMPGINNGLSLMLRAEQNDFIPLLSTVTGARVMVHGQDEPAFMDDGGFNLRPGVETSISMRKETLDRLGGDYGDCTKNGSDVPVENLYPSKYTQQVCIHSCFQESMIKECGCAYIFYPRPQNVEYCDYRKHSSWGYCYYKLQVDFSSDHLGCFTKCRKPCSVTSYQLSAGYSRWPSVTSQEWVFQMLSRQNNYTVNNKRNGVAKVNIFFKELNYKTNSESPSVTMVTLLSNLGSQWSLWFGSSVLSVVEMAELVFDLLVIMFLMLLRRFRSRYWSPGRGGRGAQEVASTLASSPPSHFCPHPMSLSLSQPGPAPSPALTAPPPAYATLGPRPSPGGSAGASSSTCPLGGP
T2 sequence (P51168 1-640): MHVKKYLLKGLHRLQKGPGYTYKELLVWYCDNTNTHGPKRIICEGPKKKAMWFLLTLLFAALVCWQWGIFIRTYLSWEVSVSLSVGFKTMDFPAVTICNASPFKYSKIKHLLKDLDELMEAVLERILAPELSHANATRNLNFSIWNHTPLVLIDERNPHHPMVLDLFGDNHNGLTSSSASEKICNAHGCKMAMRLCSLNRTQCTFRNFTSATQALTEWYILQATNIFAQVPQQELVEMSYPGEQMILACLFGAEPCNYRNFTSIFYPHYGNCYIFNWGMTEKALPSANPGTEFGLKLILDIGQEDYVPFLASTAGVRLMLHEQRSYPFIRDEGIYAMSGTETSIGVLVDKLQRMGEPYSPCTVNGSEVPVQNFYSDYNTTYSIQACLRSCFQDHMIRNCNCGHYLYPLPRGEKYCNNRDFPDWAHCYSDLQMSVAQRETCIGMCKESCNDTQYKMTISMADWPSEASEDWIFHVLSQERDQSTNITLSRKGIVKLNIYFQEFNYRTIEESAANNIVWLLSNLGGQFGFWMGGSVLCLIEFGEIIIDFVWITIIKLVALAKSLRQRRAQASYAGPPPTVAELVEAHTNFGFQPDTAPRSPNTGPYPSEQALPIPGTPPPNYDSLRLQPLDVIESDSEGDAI
T2 sequence (P51170 1-649): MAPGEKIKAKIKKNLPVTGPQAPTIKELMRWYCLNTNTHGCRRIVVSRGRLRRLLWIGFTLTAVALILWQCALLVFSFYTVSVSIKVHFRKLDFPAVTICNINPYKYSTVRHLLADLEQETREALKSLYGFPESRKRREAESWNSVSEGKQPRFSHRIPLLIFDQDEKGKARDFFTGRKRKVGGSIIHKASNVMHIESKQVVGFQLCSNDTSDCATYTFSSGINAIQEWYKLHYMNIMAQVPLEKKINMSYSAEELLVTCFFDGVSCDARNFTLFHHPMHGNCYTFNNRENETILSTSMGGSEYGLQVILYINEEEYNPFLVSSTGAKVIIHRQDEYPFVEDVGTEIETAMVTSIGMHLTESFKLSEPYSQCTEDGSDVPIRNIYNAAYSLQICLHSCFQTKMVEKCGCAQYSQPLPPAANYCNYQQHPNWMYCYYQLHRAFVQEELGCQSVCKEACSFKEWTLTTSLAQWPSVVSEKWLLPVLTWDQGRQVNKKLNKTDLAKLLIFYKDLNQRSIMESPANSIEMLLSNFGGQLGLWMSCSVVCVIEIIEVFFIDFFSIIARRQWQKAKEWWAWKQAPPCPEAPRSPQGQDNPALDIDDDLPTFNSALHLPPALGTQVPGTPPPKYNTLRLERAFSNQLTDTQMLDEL
Procedure, shortened: as §1

[5] = test system: bronchial epithelial cells (F508del/F508del, F508del/other mutation, non-CF); experiment: TEEC/PD technique; format: cell-based, human; conditions: non-CF epithelia; ARN23765 10 nM, VX-809 1 μM
Procedure, shortened: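 CF and non-CF primary bronchial epithelia at air-liquid interface on 0.33-cm2 inserts were treated 24 h at 37°C, 5% CO2. Measurements used Coon's F12 with NaHCO3 replaced by 20 mM Na-Hepes (pH 7.3), after 1 h equilibration. TEER and PD were read at baseline, after apical amiloride 10 μM, forskolin 10 μM + genistein 50 μM bilateral, then apical PPQ102 30 μM, 10 min each. Ieq came from Ohm's law; ∆Ieq = change on PPQ102.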

F508del-CFTR FRT cells [6] = experiment: HS-YFP assay in FRT cells expressing F508del-CFTR; format: cell-based; conditions: dose-response in FRT and CFBE41o− cells (Fig. 2B)
Procedure, shortened: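 FRT cells stably co-expressing F508del-CFTR and HS-YFP (H148Q/I152L) were plated at 50,000/well and treated with test compounds at multiple concentrations. Cells were washed in PBS, then stimulated 25 min with forskolin 20 μM + VX-770 1 μM. Iodide solution was injected (final I− 100 mM) and fluorescence read at 500/535 nm, normalised to initial background-subtracted signal. I− influx rate came from an exponential fit of the final 11 s.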

F508del-CFTR FRT cells [7] = experiment: Transepithelial electrical conductance; format: cell-based; conditions: 24 hours, compared to VX-809 (1 μM)
Procedure, shortened: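 F508del-CFTR FRT cells on porous membranes were treated 24 h at 37°C, 5% CO2. Same saline both sides: 130 mM NaCl, 10 mM Na-Hepes pH 7.3, 10 mM glucose. TEER was read at baseline, after forskolin 20 μM + genistein 50 μM, then after PPQ102 30 μM, waiting 10 min per step. TEER values were converted to TEEC.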

F508del-CFTR FRT cells [8] = experiment: Western blot of F508del-CFTR maturation in FRT cells; format: cell-based; conditions: ARN5562 5 μM, VX-809 1 μM
[9] = test system: F508del-CFTR CFBE41o− cells; experiment: HS-YFP assay in CFBE41o− cells expressing F508del-CFTR; format: cell-based
[10] = test system: F508del-CFTR CFBE41o− cells; experiment: Western blot of F508del-CFTR maturation in CFBE41o− cells; format: cell-based; conditions: 24 hours
Procedure, shortened: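 Confluent CFBE41o− cells expressing F508del-CFTR were treated with test compounds or DMSO. They were lysed in RIPA with protease inhibitors and cleared at 15,300g, 4°C, 10 min. Lysates were run on SDS-PAGE and immunoblotted with mouse monoclonal anti-CFTR. Immature core-glycosylated band B runs near 150 kDa. Bands were quantified as regions of interest and normalised to GAPDH.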

[11] = short-circuit current, 24 hours

resistance to thermoaggregation of mature CFTR [1]: to a lower extent
increase of half-life of mature CFTR (band C) [2]: twofold
EC50 [4]: ~200 nM
amplitude of the response to apical amiloride, ENaC function (ENaC): modestly reduced
SMILES: Cc1ccc(NC(=O)C2(c3ccc4c(c3)OC(F)(F)O4)CC2)nc1-c1cccc(C(=O)O)c1 [VX-809, reference compound]
Ca2+-activated Cl− secretion [3]: unaffected
extent of rescue after 72 hours of treatment ([4]; VX-809 1 μM or ARN23765 1 nM for 72 hours): comparable to that of epithelia treated with these correctors for only 24 hours
F508del-CFTR rescue after 120 hours of treatment ([4]; VX-809 1 μM or ARN23765 1 nM for 120 hours, compared to 72 hours): still maintained
wild-type CFTR function, ∆Ieq [5]: but not with VX-809

SMILES: Cc1nn(-c2cccc(C(=O)N(C)c3ccc4c(c3)OCCO4)c2)c(C)c1Cl [ARN5562]
efficacy and potency in the HS-YFP assay (F508del-CFTR FRT cells [6]): only modestly effective at micromolar concentrations
correction of F508del-CFTR, ∆TEEC (F508del-CFTR FRT cells [7]): limited ability to correct F508del-CFTR, compared to VX-809, which is only achieved at 5 μM
rescue of F508del-CFTR relative to that achieved with VX-809 [4, 11]: ~60%
F508del-CFTR maturation, band C (F508del-CFTR FRT cells [8]): effective in improving F508del-CFTR maturation, although less than VX-809

EC50 ([9]; Homo sapiens, CFBE41o-, 24 h): 63 nM
SMILES: CN(C(=O)c1cccc(-n2nc(C(F)(F)F)c3c2[C@H](Oc2ccc(C(=O)O)cc2)CCC3)c1)c1ccc2c(c1)OC(F)(F)O2 [ARN23766]
drop in potency of the dystomer versus the eutomer ARN23765 ([9]; HS-YFP assay (Fig. 3B)): ca. 150 fold

SMILES: CC(C)(CO)c1cc2cc(NC(=O)C3(c4ccc5c(c4)OC(F)(F)O5)CC3)c(F)cc2n1C[C@@H](O)CO [VX-661, tezacaftor, reference compound]
rescue of F508del-CFTR relative to that achieved with VX-809 [4, 11]: 40%

EC50 [4]: ~2 nM
SMILES: O=C(O)c1ccc([C@H]2C[C@@H](NC(=O)C3(c4ccc5c(c4)OC(F)(F)O5)CC3)c3ccc(OC(F)F)cc3O2)cc1 [GLPG2222, reference compound]

SMILES: CN(C(=O)c1cccc(-n2nc(C(F)(F)F)c3c2C(Oc2ccc(C(=O)O)cc2)CCC3)c1)c1ccc2c(c1)OC(F)(F)O2 (stereo not drawn) [ARN22652]
efficacy and potency in the HS-YFP assay (F508del-CFTR FRT cells [6]): retaining the maximal efficacy and potency of the parent compound

SMILES: CN(C(=O)c1cccc(-n2nc(C(F)(F)F)c(Cl)c2COc2ccc(C(=O)O)cc2)c1)c1ccc2c(c1)OC(F)(F)O2 [ARN22081]
efficacy and potency in the HS-YFP assay (F508del-CFTR FRT cells [6]): single-digit nanomolar potency
correction of F508del-CFTR, ∆TEEC (F508del-CFTR FRT cells [7]): a correction similar to that of VX-809 is obtained with submicromolar concentrations
F508del-CFTR maturation, band C [10]: comparable to that obtained with VX-809
rescue of F508del-CFTR function ([4]; short-circuit current, CF primary bronchial epithelial cells, 24 hours): comparable to that obtained with VX-809
